Like-named read-outs stand apart in the source and are kept apart here. Blank lines part the entries; values can stand above or below the molecule they belong to. Where a SMILES comes first, the peptide text is derived from it. Bridges are numbered along the chain shown (N, C = ends). [ ]: non-standard residue; d: D form. The star is where a group is joined. X1 = CC[C@H](C)CCCCC(=O)*; Dab = NCC[C@H](N)C(=O)O
Experiments:
[1] = tested on: human AGP; experiment: Fluorometric assay: direct titration of fluorescent probe into AGP; conditions: for binding to AGP by direct fluorometric titration: emission did not plateau where seen, no Kd derived
[2] = tested on: human AGP; experiment: in vitro; conditions: pH 7.4, Ki
[3] = tested on: human AGP; experiment: Fluorometric probe displacement assay; conditions: for displacement of BODIPY-PL2 from AGP: probe BODIPY-PL2
[4] = rats; cited from earlier work
[5] = human plasma; equilibrium dialysis; cited from earlier work
[6] = cited from earlier work
[7] = tested on: human α-1-acid glycoprotein (AGP); experiment: Fluorometric probe displacement assay; conditions: human
[8] = tested on: human AGP; experiment: in vitro; conditions: pH 7.4
[9] = tested on: human AGP; experiment: Isothermal titration calorimetry; assay type: binding; conditions: for Kd: 25 °C
In short: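 Human AGP (63 μM) in 20 mM HEPES pH 7.0, degassed, was titrated with 80 × 3-μL injections of 10–13 mM test compound at 240-s intervals, stirred at 307 rpm. Runs were at 37 °C, with one compound also at 15, 20, 25 and 30 °C. Delipidation was on lipidex 1000 in 20 mM HEPES pH 7.4 at 37 °C. Heat of dilution was subtracted, and n and ΔH came from a one-set-of-sites fit.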

[10] = tested on: human AGP; experiment: Surface plasmon resonance; assay type: binding; conditions: for SPR binding response at single concentrations: 100 μM and 300 μM of each compound
In short: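 AGP was thiol-coupled (PDEA/EDC, MES pH 5.0) to a CM5 chip at 5000 RU, with PBS pH 7.4 running buffer at 25 °C. Compound series were 3-fold dilutions from 3 mM, plus single 100 and 300 μM injections, at 50 μL/min: 30 s association, 60 s dissociation. Response was read 10 s before association ended, reference-subtracted and MW-normalised. Glycine pH 1.7 regenerated the chip; chlorpromazine served as surface control. Runs were done ≥3 times.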

[11] = cited from earlier work; remark: listed apart in the source

Molecule: O=S(=O)(O)c1cccc2cccc(Nc3ccccc3)c12 [ANS, 1-anilino-8-naphthalene sulfonic acid]
Kd at 2 min ([1]; human, pH 7.4): 0.87 ± 0.07 µM

Molecule: CN(C)CCCN1c2ccccc2Sc2ccc(Cl)cc21 [Chlorpromazine]
Ki at 2 min ([2]; displacement of ANS): 0.14 ± 0.01 µM
Ki at 2 min ([2]; displacement of AO): 2.8 ± 0.2 µM
Ki at 2 min ([2]; displacement of NR): 0.67 ± 0.05 µM
displacement of BODIPY-PL2 from AGP [3]: able to compete with BODIPY-PL2

Molecule: CC[C@H](C)CCCCC(=O)N[C@@H](CCN)C(=O)N[C@H](C(=O)N[C@@H](CCN)C(=O)N[C@H]1CCNC(=O)[C@H]([C@@H](C)O)NC(=O)[C@H](CCN)NC(=O)[C@H](CCN)NC(=O)[C@H](CC(C)C)NC(=O)[C@@H](CC(C)C)NC(=O)[C@H](CCN)NC1=O)[C@@H](C)O [Colistin, colistin] (X1-[Dab]T[Dab][Dab][Dab][dL]L[Dab][Dab]T; lactam 4-C (inferred); N-terminus assumed)
plasma protein binding [4]: 55–57%
bound to plasma [5]: over 50%
level of plasma protein binding in neutropenic infected mice compared to healthy mice [6]: greater
displacement of BODIPY-PL2 from AGP [3]: unable to produce any discernible displacement
Ki ([7]; Ki values (text summary over probes), titration of probe-AGP solutions): > 200 µM
Ki ([7]; Ki, displacement of ANS, probe ANS, 20°C, mean ± SE, n = 3 unless otherwise indicated, ND = not detected): 351 ± 188 µM

Molecule: Polymyxin B [PmB]
Kd ([9]; read-out: Kd, delipidated AGP, delipidated sample): 210 µM
Kd ([9]; read-out: Kd, non-delipidated AGP, non-delipidated sample): 103 µM
SPR binding response at single concentrations [10]: highest response
bound to plasma [5]: over 50%
plasma protein binding, critically ill septic patients ([11]; critically ill septic patients): more than 90%
plasma protein binding, healthy subjects ([11]; healthy subjects): around 56%
displacement of BODIPY-PL2 from AGP [3]: unable to produce any discernible displacement
Ki ([3]; read-out: Ki values (text summary over probes), titration of probe-AGP solutions): > 200 µM
Ki ([3]; read-out: Ki, displacement of ANS, probe ANS, 20°C, mean ± SE, n = 3 unless otherwise indicated, ND = not detected): 225 ± 49 µM

Molecule: colistin methanesulfonate [CMS]
binding affinity for AGP by ITC [9]: no detectable binding affinity
SPR binding response at single concentrations [10]: very poor responses
concentration dependence of SPR binding ([10]; concentration series 3 mM to 1.3 μM): not concentration dependent
ability to displace the probes ([3]; ANS, Auramine O, Nile Red): no ability to displace any of the probes

More lines, now with the values ahead:

binding to AGP by direct fluorometric titration [1]: apparent weak affinity
Molecule: 2-(4,4-difluoro-5-methyl-4-bora-3a,4a-diaza-s-indacene-3-dodecanoyl)-1-hexadecanoyl-sn-glycero-3-phosphocholine [BODIPY-PL2]

binding to AGP by direct fluorometric titration [1]: no fluorescence emission observed
Molecule: CCCCCCCCCCCCCCCC(=O)OC[C@H](COP(=O)(O)OCCNC(=O)CCc1ccc2n1[B-](F)(F)[N+]1=C(C)C=C(C)C1=C2)OC(=O)CCCCCCCCCCCCCCC.CCN(CC)CC [BODIPY-PL1, N-(4,4-difluoro-5,7-dimethyl-4-bora-3a,4a-diaza-s-indacene-3-propionyl)-1,2-dihexa-decanoyl-sn-glycero-3-phosphoethanolamine, triethylammonium salt]

Kd at 2 min [8]: 0.91 ± 0.2 µM
Molecule: CCN(CC)c1ccc2nc3c4ccccc4c(=O)cc-3oc2c1 [NR, Nile Red]

binding affinity for AGP by ITC [9]: no detectable binding affinity
SPR binding response at single concentrations [10]: very poor responses
Molecule: Colistin nona-peptide [colistin NP]

binding to AGP by direct fluorometric titration [1]: weak AGP affinity
Molecule: [Dansyl-Lys]^1 polymyxin B3 [[Dansyl-Lys^1]PmB3]
